Measured values: ChEMBL document CHEMBL1137295, “Discovery of HIV-1 protease inhibitors with picomolar affinities incorporating N-aryl-oxazolidinone-5-carboxamides as novel P2 ligands” (J Med Chem, 2006)

Tests used:
[1] = biological target: Human immunodeficiency virus type 1 protease (Human immunodeficiency virus 1, UniProt Q72874, A71V/G73S/I84V/L10I/L63P/L90M); test: Inhibition of HIV1 protease L10I/L63P/A71V/G73S/I84V/L90M mutant
In short: (§1)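 Protease desalted into 20 mM sodium acetate pH 5, about 50 nM apparent by A280. Preincubated with inhibitor in DMSO 20-30 min at room temperature. Buffer 0.1 M NaOAc, 1 M NaCl, 1 mM EDTA, 1 mM DTT, 2% DMSO, 1 mg/mL BSA, pH 4.7. Read 340/490 nm, 30 °C, ~10 min. Ki by nonlinear fit of initial velocity versus inhibitor concentration.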

[2] = biological target: Human immunodeficiency virus type 1 protease (Human immunodeficiency virus 1, UniProt Q72874, Q7K); test: Inhibition of wild type HIV1 protease Q7K mutant; in short: as §1
[3] = biological target: Human immunodeficiency virus type 1 protease (Human immunodeficiency virus 1, UniProt Q72874, G48V/I54V/L10I/L63P/V82A); test: Inhibition of HIV1 protease L10I/G48V/I54V/L63P/V82A mutant; in short: as §1
[4] = biological target: Human immunodeficiency virus type 1 protease (Human immunodeficiency virus 1, UniProt Q72874, D30N/L63P/N88D); test: Inhibition of HIV1 protease D30N/L63P/N88D mutant; in short: as §1

Work on `CC(C)CN(C[C@@H](O)[C@H](Cc1ccccc1)NC(=O)[C@@H]1CN(c2ccccc2)C(=O)O1)S(=O)(=O)c1ccc(N)cc1` yielded a Ki [1] of 10.3 nM, a Ki [2] of 0.53 nM and a Ki [3] of 2.08 nM. For the same molecule, the Ki [4] was 0.92 nM.
`COc1ccc(S(=O)(=O)N(CC(C)C)C[C@@H](O)[C@H](Cc2ccccc2)NC(=O)[C@H]2CN(c3ccccc3)C(=O)O2)cc1` gave a Ki [2] of 10.7 nM.
`COc1ccc(S(=O)(=O)N(CC(C)C)C[C@@H](O)[C@H](Cc2ccccc2)NC(=O)[C@@H]2CN(c3cccc(F)c3)C(=O)O2)cc1` gave a Ki [1] of 4.94 nM, a Ki [2] of 0.083 nM and a Ki [3] of 3.56 nM. For the same molecule, the Ki [4] was 0.08 nM.
Work on `COc1ccc(S(=O)(=O)N(CC(C)C)C[C@@H](O)[C@H](Cc2ccccc2)NC(=O)[C@@H]2CN(c3ccc(C(C)=O)cc3)C(=O)O2)cc1` yielded a Ki [1] of 1.94 nM, a Ki [3] of 0.78 nM and a Ki [4] of 0.179 nM.
`CC(C)CN(C[C@@H](O)[C@H](Cc1ccccc1)NC(=O)[C@@H]1CN(c2cccc(F)c2)C(=O)O1)S(=O)(=O)c1ccc(N)cc1` was tested, and the Ki [2] was 0.17 nM.
In the case of `CC(=O)c1ccc(N2C[C@@H](C(=O)N[C@@H](Cc3ccccc3)[C@H](O)CN(CC(C)C)S(=O)(=O)c3ccc(N)cc3)OC2=O)cc1`, the Ki [2] is reported as 0.184 nM.
`CC(C)CN(C[C@@H](O)[C@H](Cc1ccccc1)NC(=O)[C@@H]1CN(c2ccc(F)c(F)c2)C(=O)O1)S(=O)(=O)c1ccc2c(c1)OCO2` was tested, and the Ki [2] was 0.085 nM.
Molecule `CC(=O)c1cccc(N2C[C@@H](C(=O)N[C@@H](Cc3ccccc3)[C@H](O)CN(CC(C)C)S(=O)(=O)c3ccc4c(c3)OCO4)OC2=O)c1` has a Ki [1] of 3.51 nM, a Ki [2] of 0.006 nM and a Ki [3] of 0.72 nM. For the same molecule, the Ki [4] was 0.235 nM.
`CC(=O)c1cccc(N2C[C@@H](C(=O)N[C@@H](Cc3ccccc3)[C@H](O)CN(CC(C)C)S(=O)(=O)c3ccc(OC(F)(F)F)cc3)OC2=O)c1` showed a Ki [2] of 2 nM.
`COc1cccc(S(=O)(=O)N(Cc2cccs2)C[C@@H](O)[C@H](Cc2ccccc2)NC(=O)[C@@H]2CN(c3ccc(C(C)=O)cc3)C(=O)O2)c1` gave a Ki [2] of 29.5 nM.
`COc1ccc(S(=O)(=O)N(CC2CC2)C[C@@H](O)[C@H](Cc2ccccc2)NC(=O)[C@@H]2CN(c3ccc(C(C)=O)cc3)C(=O)O2)cc1` showed a Ki [2] of 0.8 nM.
`COc1cccc(S(=O)(=O)N(Cc2cccs2)C[C@@H](O)[C@H](Cc2ccccc2)NC(=O)[C@@H]2CN(c3cccc(F)c3)C(=O)O2)c1` gave a Ki [2] of 189 nM.
Molecule `CC(=O)c1cccc(N2C[C@@H](C(=O)N[C@@H](Cc3ccccc3)[C@H](O)CN(CC(C)C)S(=O)(=O)c3ccc(N)cc3)OC2=O)c1` has a Ki [2] of 0.032 nM.
Work on `CC(C)CN(C[C@@H](O)[C@H](Cc1ccccc1)NC(=O)[C@@H]1CN(c2cccc(F)c2)C(=O)O1)S(=O)(=O)c1ccc2c(c1)OCO2` yielded a Ki [2] of 0.107 nM.
Molecule `COc1ccc(S(=O)(=O)N(CC(C)C)C[C@@H](O)[C@H](Cc2ccccc2)NC(=O)[C@@H]2CN(c3cccc(F)c3)C(=O)O2)cc1F` has a Ki [2] of 0.07 nM.
`COc1cccc(S(=O)(=O)N(CC(C)C)C[C@@H](O)[C@H](Cc2ccccc2)NC(=O)[C@@H]2CN(c3ccccc3)C(=O)O2)c1` gave a Ki [2] of 3.8 nM.
`COc1cccc(S(=O)(=O)N(Cc2cccs2)C[C@@H](O)[C@H](Cc2ccccc2)NC(=O)[C@@H]2CN(c3ccccc3)C(=O)O2)c1` showed a Ki [2] of 239 nM.
Work on `CC(=O)c1ccc(N2C[C@@H](C(=O)N[C@@H](Cc3ccccc3)[C@H](O)CN(Cc3cccs3)S(=O)(=O)c3cc(F)c(F)cc3F)OC2=O)cc1` yielded a Ki [2] of 168 nM.
`CC(C)CN(C[C@@H](O)[C@H](Cc1ccccc1)NC(=O)[C@@H]1CN(c2cccc(C(F)(F)F)c2)C(=O)O1)S(=O)(=O)c1ccc2c(c1)OCO2` was tested, and the Ki [2] was 0.016 nM.
For `CC(C)CN(C[C@@H](O)[C@H](Cc1ccccc1)NC(=O)[C@@H]1CN(c2ccc(F)c(F)c2)C(=O)O1)S(=O)(=O)c1ccc(N)cc1`, the Ki [2] was 0.23 nM.
With `CC(C)CN(C[C@@H](O)[C@H](Cc1ccccc1)NC(=O)[C@H]1CN(c2ccccc2)C(=O)O1)S(=O)(=O)c1ccc(N)cc1` the Ki [2] was 37.4 nM.
With `O=C(N[C@@H](Cc1ccccc1)[C@H](O)CN(Cc1cccs1)S(=O)(=O)c1cc(F)c(F)cc1F)[C@@H]1CN(c2cccc(F)c2)C(=O)O1` the Ki [2] was 160 nM.
With `COc1ccc(S(=O)(=O)N(CC(C)C)C[C@@H](O)[C@H](Cc2ccccc2)NC(=O)[C@@H]2CN(c3cccc(C(F)(F)F)c3)C(=O)O2)cc1` the Ki [2] was 0.006 nM.
Work on `COc1ccc(S(=O)(=O)N(CC(C)C)C[C@@H](O)[C@H](Cc2ccccc2)NC(=O)[C@@H]2CN(c3ccccc3)C(=O)O2)cc1` yielded a Ki [2] of 0.1 nM.
In the case of `COc1ccc(S(=O)(=O)N(CC(C)C)C[C@@H](O)[C@H](Cc2ccccc2)NC(=O)[C@@H]2CN(c3ccc(F)c(F)c3)C(=O)O2)cc1`, the Ki [1] is reported as 8.69 nM, the Ki [2] is reported as 0.066 nM and the Ki [3] is reported as 1.18 nM. The Ki [4] was 0.152 nM.
`COc1ccc(S(=O)(=O)N(CC(C)C)C[C@@H](O)[C@H](Cc2ccccc2)NC(=O)[C@@H]2CN(c3cccc(C(C)=O)c3)C(=O)O2)cc1` showed a Ki [1] of 3.36 nM, a Ki [3] of 0.16 nM and a Ki [4] of 0.039 nM.
`COc1ccc(S(=O)(=O)N(CC(C)C)C[C@@H](O)[C@H](Cc2ccccc2)NC(=O)[C@@H]2CN(c3cccc(OC)c3)C(=O)O2)cc1` gave a Ki [2] of 0.045 nM.
In the case of `CC(C)CN(C[C@@H](O)[C@H](Cc1ccccc1)NC(=O)[C@@H]1CN(c2cccc(C(F)(F)F)c2)C(=O)O1)S(=O)(=O)c1ccc(N)cc1`, the Ki [1] is reported as 12.3 nM, the Ki [2] is reported as 0.042 nM and the Ki [3] is reported as 4.42 nM. For the same molecule, the Ki [4] was 0.36 nM.
For `COc1ccc(S(=O)(=O)N(CC(C)C)C[C@@H](O)[C@H](Cc2ccccc2)NC(=O)[C@@H]2CN(c3ccc(C(C)=O)cc3)C(=O)O2)cc1F`, the Ki [2] was 0.08 nM.
Work on `CC(=O)c1ccc(N2C[C@@H](C(=O)N[C@@H](Cc3ccccc3)[C@H](O)CN(CC(C)C)S(=O)(=O)c3ccc4c(c3)OCO4)OC2=O)cc1` yielded a Ki [2] of 0.016 nM.
Molecule `COc1ccc(S(=O)(=O)N(CC(C)C)C[C@@H](O)[C@H](Cc2ccccc2)NC(=O)[C@@H]2CN(c3cccc(C(F)(F)F)c3)C(=O)O2)cc1F` has a Ki [2] of 0.072 nM.
`O=C(N[C@@H](Cc1ccccc1)[C@H](O)CN(Cc1cccs1)S(=O)(=O)c1cc(F)c(F)cc1F)[C@@H]1CN(c2ccccc2)C(=O)O1` was tested, and the Ki [2] was 170 nM.
`COc1ccc(S(=O)(=O)N(CC2CC2)C[C@@H](O)[C@H](Cc2ccccc2)NC(=O)[C@@H]2CN(c3cccc(F)c3)C(=O)O2)cc1` gave a Ki [2] of 0.257 nM.
Work on `COc1ccc(S(=O)(=O)N(CC(C)C)C[C@@H](O)[C@H](Cc2ccccc2)NC(=O)[C@@H]2CN(c3ccc(F)c(F)c3)C(=O)O2)cc1F` yielded a Ki [2] of 0.343 nM.
`CC(C)CN(C[C@@H](O)[C@H](Cc1ccccc1)NC(=O)[C@@H]1CN(c2cccc(C(F)(F)F)c2)C(=O)O1)S(=O)(=O)c1ccc(OC(F)(F)F)cc1` showed a Ki [2] of 10 nM.
`COc1cccc(S(=O)(=O)N(CC(C)C)C[C@@H](O)[C@H](Cc2ccccc2)NC(=O)[C@@H]2CN(c3ccc(C(C)=O)cc3)C(=O)O2)c1` showed a Ki [2] of 0.84 nM.
`COc1ccc(S(=O)(=O)N(CC2CC2)C[C@@H](O)[C@H](Cc2ccccc2)NC(=O)[C@@H]2CN(c3ccc(F)c(F)c3)C(=O)O2)cc1` showed a Ki [2] of 0.58 nM.
For `COc1cccc(S(=O)(=O)N(CC2CCCO2)C[C@@H](O)[C@H](Cc2ccccc2)NC(=O)[C@@H]2CN(c3ccccc3)C(=O)O2)c1` (single isomer, unassigned), the Ki [2] was 42 nM.
`COc1cccc(S(=O)(=O)N(CC2CCCO2)C[C@@H](O)[C@H](Cc2ccccc2)NC(=O)[C@@H]2CN(c3cccc(F)c3)C(=O)O2)c1` (single isomer, unassigned) gave a Ki [2] of 150 nM.
